Broadly, the half-life is how long it takes for the measured level to halve.

From ChEMBL document CHEMBL1130424, “Stabilized analogs of thymopentin. 1. 4,5-Ketomethylene pseudopeptides” (J Med Chem, 1997) come the findings set out here.

The structures appear in SMILES notation.

Series [1] in a line: Half life by HPLC methods that permitted quantitative resolution of the decrease of TP-5 and the appearance of degradation products by absorbance, heparinized mouse serum; Not degraded. In kind it is ADME. Summed up: (§1)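 Mouse serum was prepared from whole blood with heparin sodium or EDTA as anticoagulant. Compounds were incubated for variable times, and incubation was ended by TFA to 10% (v/v) final, then 1 h at 0 °C and protein removal by centrifugation. Half-life came from HPLC absorbance following disappearance of parent and appearance of degradation products.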

The test system of series [2] is CCRF-CEM. The series is described as follows: Efficacy was measured as the percentage binding to CEM cells. In kind it is functional, Homo sapiens. Summed up:
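CEM T-cells, subcultured in RPMI-1640 with 20% serum and stored frozen, were set at 5×10^6 cells/0.1 mL binding buffer (RPMI-1640 with bacitracin). Unlabeled competitor was added at 10^-6–10^-3 M, then [3H]thymopentin (37 Ci/mmol, 548 000 cpm). Incubation was 25 °C for 30 min, followed by two ice-cold washes and scintillation counting. Values are means of replicates at 10^-4 and 10^-3 M.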

Series [3] can be described thus: Half life by HPLC methods that permitted quantitative resolution of the decrease of TP-5 and the appearance of degradation products by absorbance, human heparinized serum; Not degraded. The format is ADME.
Series [4] relates to CCRF-CEM. The series is described as follows: Binding was measured using [3H]thymopentin was compared to the CEM cell binding assay. In kind it is functional, Homo sapiens. The arrangement: unit not given here.
Series [5] is described as follows: Half life by HPLC methods that permitted quantitative resolution of the decrease of TP-5 and the appearance of degradation products by absorbance in human heparinized serum; Not degraded. In kind it is ADME.
The nature of series [6]: Half life by HPLC methods that permitted quantitative resolution of the decrease of TP-5 and the appearance of degradation products by absorbance in heparinized mouse serum; Not degraded. In kind it is ADME. Summed up:
as §1

Series [7] is described as follows: Half life by HPLC methods that permitted quantitative resolution of the decrease of TP-5 and the appearance of degradation products by absorbance in EDTA-treated mouse serum. In kind it is ADME, organism-based. Summed up:
as §1

Series [8] in a line: Half life by HPLC methods that permitted quantitative resolution of the decrease of TP-5 and the appearance of degradation products by absorbance in human heparinized serum. The format is ADME.
The nature of series [9]: Half life by HPLC methods that permitted quantitative resolution of the decrease of TP-5 and the appearance of degradation products by absorbance in heparinized mouse serum. The format is functional, cell-free. Summed up: as §1
A short description of series [10]: Half life by HPLC methods that permitted quantitative resolution of the decrease of TP-5 and the appearance of degradation products by absorbance in heparinized mouse serum. In kind it is ADME. Summed up:
as §1

Series [11] can be described thus: Half life by HPLC methods that permitted quantitative resolution of the decrease of TP-5 and the appearance of degradation products by absorbance, heparinized mouse serum. In kind it is ADME. Summed up:
as §1

Series [12] can be described thus: Half life by HPLC methods that permitted quantitative resolution of the decrease of TP-5 and the appearance of degradation products by absorbance, human heparinized serum. In kind it is ADME, cell-free.

As for `CCCC[C@@H](C(=O)N[C@@H](CC(=O)O)C(=O)N[C@H](C(=O)C[C@H](C(=O)O)C(C)C)C(C)C)N(C)C(=O)[C@@H](N)CCCN=C(N)N`, the T1/2 result in series [1] and in series [3] was “Not degraded” throughout. This molecule returned an Efficacy with CCRF-CEM [2] of 37. Besides, in the series with CCRF-CEM [4], the Binding was 2356.

Turning to `CC(C)C[C@H](NC(=O)[C@@H](N)CCCN=C(N)N)C(=O)N[C@@H](CC(=O)O)C(=O)N[C@H](C(=O)C[C@H](Cc1ccccc1)C(=O)O)C(C)C`, in the series on CCRF-CEM [2], the Efficacy is given as 65. This molecule also returned a Binding in the series on CCRF-CEM [4] of 1851.

Consider `CC(C)[C@H](NC(=O)[C@H](CC(=O)O)NC(=O)[C@H](C)NC(=O)[C@@H](N)CCCN=C(N)N)C(=O)C[C@H](Cc1ccccc1)C(=O)O`, for which the Efficacy in the series on CCRF-CEM [2] was 67. Moreover, the Binding with CCRF-CEM [4] turned out to be 1780.

For `CCCC[C@@H](C(=O)N[C@@H](CC(=O)O)C(=O)N[C@H](C(=O)C[C@H](Cc1ccccc1)C(=O)O)C(C)C)N(C)C(=O)[C@@H](N)CCCN=C(N)N`, the T1/2 entry in [5] and in [6] was “Not degraded” throughout. The Efficacy in the series on CCRF-CEM [2] was 37. The Binding with CCRF-CEM [4] worked out at 2356.

The molecule `CCCC[C@H](NC(=O)[C@@H](N)CCCN=C(N)N)C(=O)N[C@@H](CC(=O)O)C(=O)N[C@@H](C(C)C)C1CC(Cc2ccccc2)C(=O)O1` (stereo partly specified) showed an Efficacy in the series with CCRF-CEM [2] of 16. Further, the Binding in the series on CCRF-CEM [4] amounted to 2771.

Turning to `CCCC[C@H](NC(=O)[C@@H](N)CCCN=C(N)N)C(=O)N[C@@H](CC(=O)O)C(=O)N[C@@H](C(C)C)C(O)C[C@H](Cc1ccccc1)C(=O)O` (stereo partly specified), in the series on CCRF-CEM [2], the Efficacy is reported as 35. For the same molecule, the Binding in the series on CCRF-CEM [4] was found to be 2400.

As for `CC(C)[C@H](NC(=O)[C@H](CC(=O)O)NC(=O)[C@H](CCCCN)NC(=O)[C@@H](N)CCCN=C(N)N)C(=O)C[C@H](Cc1ccccc1)C(=O)O` (stereo in doubt; 1a -A) [listing 1 of 2 here], the half-life in series [7] amounted to 4.9 min; in series [8], 2 min. In the series with CCRF-CEM [2], this molecule showed an Efficacy of 70. Further, the Binding in the series on CCRF-CEM [4] is reported as 1735.

In series [9], `CC(C)[C@H](NC(=O)[C@H](CC(=O)O)NC(=O)[C@H](CCCCN)NC(=O)[C@@H](N)CCCN=C(N)N)C(=O)C[C@H](Cc1ccccc1)C(=O)O` (stereo in doubt; 1a -A) [listing 2 of 2 here] displayed a T1/2 of 2 min.

With `CC(C)[C@H](NC(=O)[C@H](CC(=O)O)NC(=O)[C@H](CCCCN)NC(=O)[C@@H](N)CCCN=C(N)N)C(=O)C[C@H](Cc1ccccc1)C(=O)O` (stereo in doubt; 1a-B), the Efficacy in the series on CCRF-CEM [2] was 73. In the series with CCRF-CEM [4], this molecule had a Binding of 1673.

As for `CC(C)[C@H](NC(=O)[C@H](CC(=O)O)NC(=O)[C@@H]1CCCN1C(=O)[C@@H](N)CCCN=C(N)N)C(=O)C[C@H](Cc1ccccc1)C(=O)O` (stereo in doubt; 1b-A), the half-life in [7] turned out to be 17 min; in [8], 6 min; in series [10], 4.5 min. The Efficacy in the series with CCRF-CEM [2] came to 64. In the series with CCRF-CEM [4], this molecule returned a Binding of 1843.

`CC(C)[C@H](NC(=O)[C@H](CC(=O)O)NC(=O)[C@@H]1CCCN1C(=O)[C@@H](N)CCCN=C(N)N)C(=O)C[C@H](Cc1ccccc1)C(=O)O` (stereo in doubt; 1b-B) returned an Efficacy with CCRF-CEM [2] of 56. This molecule gave a Binding in the series on CCRF-CEM [4] of 2000.

Turning to `CCCC[C@H](NC(=O)[C@@H](N)CCCN=C(N)N)C(=O)N[C@@H](CC(=O)O)C(=O)N[C@H](C(=O)C[C@H](Cc1ccccc1)C(=O)O)C(C)C` (stereo in doubt; 1c-A), the results for the half-life in [7], in series [8] and in [10] were 21.1 min, 1.9 min and 5.5 min, respectively. In the series with CCRF-CEM [2], the Efficacy is on record as 95. The molecule also registered a Binding in the series on CCRF-CEM [4] of 1254.

Regarding `CCCC[C@H](NC(=O)[C@@H](N)CCCN=C(N)N)C(=O)N[C@@H](CC(=O)O)C(=O)N[C@H](C(=O)C[C@H](Cc1ccccc1)C(=O)O)C(C)C` (stereo in doubt; 1c-B), the Efficacy in the series on CCRF-CEM [2] turned out to be 84. The Binding in the series with CCRF-CEM [4] stood at 1453.

With `CC(C)[C@H](NC(=O)[C@H](CC(=O)O)NC(=O)[C@H](CCCCN)NC(=O)[C@@H](N)CCCN=C(N)N)C(=O)C[C@H](Cc1ccccc1)C(=O)O` (stereo in doubt; 1f-A), in the series on CCRF-CEM [2], the Efficacy was 54. Further, in the series with CCRF-CEM [4], the Binding amounted to 2044.

As for `CCCC[C@H](NC(=O)[C@@H](N)CCCN=C(N)N)C(=O)N[C@@H](CC(=O)O)C(=O)N[C@@H](C)C(=O)C[C@H](Cc1ccccc1)C(=O)O` (stereo in doubt; 1g-A), in series [7], the half-life stood at 20 min. In the series on CCRF-CEM [2], this molecule displayed an Efficacy of 73. Further, in the series with CCRF-CEM [4], the Binding came out at 1677.

In the series on CCRF-CEM [2], `CCCC[C@H](NC(=O)[C@@H](N)CCCN=C(N)N)C(=O)N[C@@H](CC(=O)O)C(=O)N[C@@H](C)C(=O)C[C@H](Cc1ccccc1)C(=O)O` (stereo in doubt; 1g-B) displayed an Efficacy of 71. The Binding in the series on CCRF-CEM [4] is on record as 1715.

`CCCC[C@H](NC(=O)[C@@H](N)CCCN=C(N)N)C(=O)N[C@@H](CC(=O)O)C(=O)N[C@H](C(=O)C[C@H](C(=O)O)C(C)C)C(C)C` (stereo in doubt; 1h-A) returned a T1/2 in series [11] of 1.2 min. This molecule also yielded an Efficacy with CCRF-CEM [2] of 77. The molecule also returned a half-life in series [12] of 2.4 min. Moreover, the Binding with CCRF-CEM [4] worked out at 1600.

`CCCC[C@H](NC(=O)[C@@H](N)CCCN=C(N)N)C(=O)N[C@@H](CC(=O)O)C(=O)N[C@H](C(=O)C[C@H](C(=O)O)C(C)C)C(C)C` (stereo in doubt; 1h-B): the T1/2 in series [11] stood at 2.6 min. In the series with CCRF-CEM [2], this molecule displayed an Efficacy of 71. In the series with CCRF-CEM [4], this molecule had a Binding of 1713.
